# The list is not random: actives were taken first. Their share in the collection is about 3.5%.
# RGS4 pot: RGS4 potentiators or activators, primary screen, cell-based, HEK293 M3R inducible RGS4, calcium flux. B-score at 10 µM. AID 463111, 2010. hit rate 0.92% among 310,000. carbachol calcium flux Fluo4; hits give low values;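 active = B-score of the integrated calcium signal more than 4 SD below the library mean, with starting fluorescence not abnormally high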;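 also: negative B-score means reduced calcium response which marks RGS4 activation or potentiation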
#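 Also added: carbachol at ECmax as muscarinic agonist stimulus; Assay system: HEK293 cells with stable M3R and inducible RGS4; Timing: overnight RGS4 induction, 30 min dye load 37 °C, 20 min compound RT; Measured by: Fluo4-AM (2 µM) calcium-flux fluorescence, kinetic read.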
# MrgX1 ag: agonists of human MrgX1 receptor, primary screen, HEK293 cells, Fluo-4 calcium flux; Mas-related G-protein coupled receptor member X1 (Homo sapiens), Q96LB2; Fluo-4 calcium fluorescence, agonist mode; hits give high values; B-score at 10 µM; hit rate 0.44% among 310,000; AID 588627, 2011;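 active = calcium response B-score plate-corrected fluorescence ratio at least 3 library SD, with starting fluorescence B-score inside 5 SD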
#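 times = overnight plating, then 30 min 37 °C plus 30 min room-temperature dye loading | assay system = stable human MrgX1 HEK293 cell line | input = fifteen thousand cells per well | signal = kinetic calcium dye fluorescence, Fluo-4 NW | dosing = compound delivered in addition one of three | read-out = B-scored fluorescence response ratio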
# MrgX1 antagonist: antagonists of human MrgX1 receptor, primary screen, HEK293 cells, Fluo-4 calcium flux | B-score at 10 µM | hit rate 1.3% among 310,000 | BAM8-22 antagonism; hits give low values;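 active = calcium-response B-score plate-corrected more than 3 library SD below zero, starting fluorescence within 5 deviations, no agonist response on first addition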;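 also: peak minus trough fluorescence over baseline after final BAM8-22 challenge near maximal dose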
# RGS4 inh: RGS4 inhibitors, primary screen, cell-based, HEK293 M3R inducible RGS4, calcium flux; Regulator of G-protein signaling 4 (Homo sapiens), P49798; Fluo-4 calcium flux; hits give high values; triggered by carbachol at its EC20; B-score at 10 µM; hit rate 0.45% among 310,000;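 active = B-score, a plate-corrected calcium signal, over three deviations above library mean, with baseline fluorescence within five deviations of library mean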;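 also: RGS4 expression induced by doxycycline in cells with stable M3 receptor; B-score is computed from the integrated fluorescence ratio over baseline after carbachol; higher B-score means a larger calcium signal and so more RGS4 inhibition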
# Target sequence (P49798 whole entry, looked up): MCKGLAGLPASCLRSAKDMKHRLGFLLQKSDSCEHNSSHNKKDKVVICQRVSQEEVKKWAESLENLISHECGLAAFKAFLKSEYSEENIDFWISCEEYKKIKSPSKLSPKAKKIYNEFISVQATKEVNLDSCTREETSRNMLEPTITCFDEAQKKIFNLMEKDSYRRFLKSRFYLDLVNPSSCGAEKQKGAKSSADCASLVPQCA
# MrgX1 PAM: positive allosteric modulators of MrgX1, primary screen, HEK293 cells, Fluo-4 calcium flux; Mas-related G-protein coupled receptor member X1 (Homo sapiens), Q96LB2; FDSS; hits give high values; B-score at 10 µM; hit rate 0.63% among 310,000; AID 588675, 2011;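 active = plate-corrected calcium response at least 3 library SD above typical, normal starting fluorescence, not activating the receptor alone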;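 also: compound read alongside a low EC10 to EC30 dose of BAM8-22 agonist; peak minus trough fluorescence over baseline measured at the second addition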
# RGS4 inh valid: enhanced carbachol calcium response, M3R/RGS4 cells, RGS4 inhibitor project, cell-based, validation screen, HEK293 M3R/RGS4, calcium flux. shares compounds with RGS4 inh. carbachol calcium Fluo-4 fluorescence; carbachol added at its EC20; 0 = buffer wells, 100 = carbachol control. calcium response, % at 10 µM. hit rate 65% among 1,700;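 active = duplicate-averaged calcium response above the buffer-only control mean plus 5 SD of those controls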;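 also: integrated fluorescence ratio F max minus min over baseline F0; higher response in RGS4-induced cells means RGS4 inhibition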
# RGS4 uninduced: carbachol calcium response in non-induced M3R cells, confirmation, counter-screen for RGS4 inhibitor project, cell-based, HEK293 M3R. hit rate 20% among 1,900. AID 493000, 2010. carbachol calcium Fluo-4; submaximal (EC20) carbachol stimulus; buffer wells 0%, carbachol control wells 100%. activity (percent), % at 10 µM. shares compounds with RGS4 inh; call rule not given here;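 also: RGS4 induction absent so cells express M3R without RGS4; higher means more calcium signal and flags a non-specific hit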
# RGS4 inh ctr2: second counter-screen for RGS4 inhibitors: non-induced cells without carbachol; HEK293 M3R/RGS4 non-induced, Fluo-4 calcium, no carbachol; normalised: buffer wells 0%, carbachol wells 100%; AID 493001; hit rate 22% among 1,900; calcium response (agonist-mode artifact), % at 10 µM; shares compounds with RGS4 inh;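 active = duplicate-averaged calcium rise in uninduced cells above buffer wells' mean plus 5 SD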
# Numbers without * were called inactive; i = inactive; nt = not tested or not shown.
SMILES,RGS4 pot,MrgX1 ag,MrgX1 antagonist,RGS4 inh,MrgX1 PAM,RGS4 inh valid,RGS4 uninduced,RGS4 inh ctr2
CC(C)=CCCC1(C)C=Cc2c(c(C)cc3c2[nH]c2cc(O)ccc23)O1 (stereo not given),i,i,i,i,i,nt,nt,nt
Oc1c(Cl)cc(Cl)c2c1NCCC2,i,nt,nt,9.3*,nt,64%*,i,i
CCCn1c(C(C)Nc2nc(-c3ccc(Cl)c([N+](=O)[O-])c3)cs2)nc2ccccc21 (stereo not given),i,i,i,8*,i,16%*,i,i
COc1ccc(Cl)cc1C(=O)OCC(=O)N(C)CC(=O)Nc1ccc(F)cc1,i,i,i,i,i,nt,nt,nt
COc1ccc(-c2sc3ccc(OC)cc3c2C#CCCO)cc1,i,i,i,i,i,i,i,i
COc1cc([N+](=O)[O-])c(C(=O)N2CCOCC2)c([N+](=O)[O-])c1,i,i,i,i,i,nt,nt,nt
CCOC(=O)CNc1nnc(SCC(=O)OCC)[nH]c1=O,i,i,i,i,i,nt,i,i
CC(C)N(CCCNC(=O)Cn1c(=O)c2cccn2c2ccccc21)Cc1ccccc1,i,i,i,i,i,i,i,i
COc1ccc(C(=O)CCS(=O)(=O)c2ccc(C)cc2)cc1OC,i,i,i,29*,i,80%*,58%*,20%*
CCCNC(=O)c1nnsc1S(=O)c1ccc(Cl)cc1 (stereo not given),i,nt,nt,7.2*,nt,12%*,i,22%*
O=[N+]([O-])c1ccc(-c2nn(-c3ccccc3)cc2/C=N/n2c(-c3ccncc3)n[nH]c2=S)cc1,i,i,i,i,i,i,i,i
Cc1nc(-c2ccccc2)sc1C(=O)/C=C/c1ccc(Cl)cc1,i,i,i,12*,i,7.5%*,30%*,16%*
CC(NC(=O)/C(C#N)=C/c1ccc(C(=O)O)cc1)c1ccccc1 (stereo not given),i,i,i,13*,i,44%*,40%*,i
O=C1NN(c2cccc(Br)c2)C(=O)/C1=C\c1ccc(O)cc1,i,i,i,i,i,nt,31%*,i
CC(C)C(NC(=O)C(NC(=O)C1OC2OC(C)(C)OC2C2OC(C)(C)OC12)C(C)C)C(=O)O (stereo not given),i,i,i,i,i,nt,nt,nt
O=C(CSc1nc2ccccc2[nH]1)Nc1nc(-c2cccc(Br)c2)cs1,i,i,i,7.7*,i,16%*,i,i
Cc1cc(NC(=O)Nc2cccc([N+](=O)[O-])c2)no1,i,i,i,i,i,nt,nt,nt
Cc1ccc(C(C2=C(O)CC(C)(C)CC2=O)C2C(=O)CC(C)(C)CC2=O)s1 (stereo not given),i,i,i,14*,i,35%*,44%*,i
Cc1cccnc1NC1(C(F)(F)F)N=C2SCCN2C1=O (stereo not given),i,i,i,i,i,nt,nt,nt
O=C(NN=C1CCCC1)c1[nH]c2ccc(Br)cc2c1-c1ccccc1,i,i,i,13*,i,16%*,i,i
Cc1ccc(-c2cc(-c3ccccc3)nc(N)c2C#N)o1,i,i,i,i,i,i,i,i

# Bioassay records from PubChem BioAssay.
